Broadly, the IC50 is the concentration needed to halve the response being measured. A high value points to weaker potency.

The source of these data is ChEMBL document CHEMBL1126841, “Synthesis and structure-activity relationships of 1-acyl-4-((2-methyl-3-pyridyl)cyanomethyl)piperazines as PAF antagonists” (J Med Chem, 1993).

Assay [1] has as its target Platelet-activating factor receptor (Mus musculus) (UniProt Q62035). The experiment in a line: Dose required to inhibit PAF-induced mortality by 50% in mice. It is filed as functional. The conditions noted are these: Mus sp. Put shortly:
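Male Swiss mice (22-26 g), groups of 10; test compound given po (20 mL/kg), controls 1% Tween 80. 60 min later, C18-PAF 100 µg/kg plus propanolol 1 mg/kg injected into a lateral tail vein. Mortality scored 2 h after PAF; % inhibition vs controls. ID50 from linear regression of one curve, ≥4 points. Initial dose 3 mg/kg; further doses only if >50% inhibition.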

Assay [2] concerns the target Platelet-activating factor receptor (Rattus norvegicus) (UniProt P46002). The experiment in a line: Intravenous dose required to reduce the arterial blood pressure caused by PAF by 50% in rats. The format is functional. A digest of the protocol:
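Male Sprague-Dawley rats (180-220 g) under pentobarbital anesthesia (50 mg/kg ip); carotid blood pressure recorded. Compound in saline given iv (femoral vein) 3 min before PAF 0.5 µg/kg iv; controls got vehicle. % inhibition of hypotension vs controls. ID50 from linear regression of one curve, ≥4 doses, each the mean of ≥2 independent experiments.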

Assay [3] deals with Rattus norvegicus. The experiment in a line: Tested for dose required to inhibit endotoxin-induced mortality by 50 % when administered intravenously in endotoxin-induced mortality (EIM) in rats. The format is functional. Particulars: iv, read-out: ID50 (the source's name). Put shortly: (§1)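 Groups of 10 male Sprague-Dawley rats (150-175 g) were dosed iv (saline vehicle) 5 min or po (1% Tween 80 vehicle) 30 min before tail-vein injection of E. coli 0127:B8 endotoxin, 5 mg/kg. Mortality was scored at 7 days versus vehicle controls. ID50 was obtained by linear regression of a single curve of at least four points.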

Assay [4] has as its system Rattus norvegicus. The experiment in a line: Tested for dose required to inhibit endotoxin-induced mortality by 50 % when administered perorally in endotoxin-induced mortality (EIM) in rats. The format is functional. Particulars: po, read-out: ID50 (the source's name). Put shortly: as §1
Assay [5] relates to Mus musculus. The experiment in a line: Tested for dose required to inhibit antigen-induced mortality by 50 % when administered intravenously in active anaphylactic shock (AAS) mice. The format is functional. Particulars: iv, read-out: ID50 (the source's name). Put shortly: (§2)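 Male Swiss mice (30 g, groups of 10) were sensitized by ip injection of 1 mL saline containing 1 mg bovine serum albumin, then challenged with BSA. Compound was given iv 5 min or po 30 min before challenge. Survival was recorded 60 min after BSA. ID50 (dose inhibiting mortality by 50%) was obtained by linear regression of a single curve of at least four points.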

In assay [6] the test system is Mus musculus. The experiment in a line: Tested for dose required to inhibit antigen-induced mortality by 50 % when administered perorally in active anaphylactic shock (AAS) mice. The format is functional. The conditions noted are these: po, read-out: ID50 (the source's name). A digest of the protocol: as §2
Assay [7] deals with Mus musculus. The experiment in a line: Tested for dose required to inhibit endotoxin-induced mortality by 50 % when administered intravenously in endotoxin-induced mortality (EIM) mice. The conditions noted are these: iv, read-out: ID50 (the source's name). The format is functional. Put shortly:
(§3)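 Groups of 10 male Swiss mice (22-26 g) were dosed iv (saline vehicle) 5 min or po (1% Tween 80 vehicle) 30 min before tail-vein injection of E. coli 0111:B4 endotoxin, 20 mg/kg. Mortality was scored at 7 days versus vehicle controls. ID50 was obtained by linear regression of a single curve of at least four points.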

Assay [8] has as its system Mus musculus. The experiment in a line: Tested for dose required to inhibit endotoxin-induced mortality by 50 % when administered perorally in endotoxin-induced mortality (EIM) mice. The format is functional. Particulars: po, read-out: ID50 (the source's name). Put shortly: as §3
The species named for assay [9] is Oryctolagus cuniculus. The experiment in a line: In vitro inhibition of PAF-induced platelet aggregation in male rabbits.
Assay [10] in a line: Inhibition of PAF-induced platelet aggregation.
Assay [11] concerns Rattus norvegicus. The experiment in a line: Tested for dose required to inhibit endotoxin-induced mortality by 50 % when administered intravenously in endotoxin-induced mortality (EIM) rats. The format is functional. Particulars: iv, read-out: ID50 (the source's name). A digest of the protocol:
as §1

Assay [12] concerns Rattus norvegicus. The experiment in a line: Tested for dose required to inhibit endotoxin-induced mortality by 50 % when administered perorally in endotoxin-induced mortality (EIM) rats. It is filed as functional. Particulars: po, read-out: ID50 (the source's name). A digest of the protocol: as §1
For assay [13], the system named is Mus musculus. The experiment in a line: Tested for dose required to inhibit antigen-induced mortality by 50 % when administered intravenously in active anaphylactic shock (AAS) mice. The format is functional. Particulars: iv, read-out: ID50 (the source's name). Put shortly:
as §2

The subject of assay [14] is Mus musculus. The experiment in a line: Tested for dose required to inhibit antigen-induced mortality by 50 % when administered perorally in active anaphylactic shock (AAS) mice. Particulars: po, read-out: ID50 (the source's name). The format is functional. Put shortly:
as §2

Assay [15] is filed under the species Oryctolagus cuniculus. The experiment in a line: In vitro inhibition of PAF-induced platelet aggregation in male rabbits. It is filed as functional. Put shortly: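 Platelet-rich plasma from blood spun 250 g, 10 min, 4 °C, diluted with platelet-poor plasma (3000 g, 10 min) to 3.5 × 10^5 platelets/mm3. Aggregation induced with C18-PAF 1.5 × 10^-8 M and read on a dual-channel aggregometer. IC50 as 50% inhibition of maximal aggregation, by linear regression of one curve, ≥4 points, each the mean of 1-3 independent experiments.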

Chain of Platelet-activating factor receptor (Mus musculus) (Q62035 whole entry): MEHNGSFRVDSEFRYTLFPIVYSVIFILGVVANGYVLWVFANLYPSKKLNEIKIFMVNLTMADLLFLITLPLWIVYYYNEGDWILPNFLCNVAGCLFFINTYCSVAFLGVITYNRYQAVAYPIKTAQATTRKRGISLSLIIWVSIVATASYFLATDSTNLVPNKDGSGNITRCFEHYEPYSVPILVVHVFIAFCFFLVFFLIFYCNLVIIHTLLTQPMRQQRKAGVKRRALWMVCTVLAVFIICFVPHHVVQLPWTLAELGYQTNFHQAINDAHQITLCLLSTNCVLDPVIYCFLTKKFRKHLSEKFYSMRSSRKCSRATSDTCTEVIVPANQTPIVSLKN
Chain of Platelet-activating factor receptor (Rattus norvegicus) (P46002 whole entry): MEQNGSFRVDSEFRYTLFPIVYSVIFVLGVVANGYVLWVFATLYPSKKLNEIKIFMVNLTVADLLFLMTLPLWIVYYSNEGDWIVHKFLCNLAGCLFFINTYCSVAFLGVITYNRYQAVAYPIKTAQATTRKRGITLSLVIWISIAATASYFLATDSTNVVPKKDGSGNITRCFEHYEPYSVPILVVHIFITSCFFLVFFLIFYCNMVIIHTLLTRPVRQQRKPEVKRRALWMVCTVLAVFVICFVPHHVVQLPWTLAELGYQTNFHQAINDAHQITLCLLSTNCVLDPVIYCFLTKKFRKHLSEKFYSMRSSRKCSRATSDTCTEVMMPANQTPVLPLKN

On to `Cc1ncccc1C(C#N)N1CCN(C(=O)CNC(c2ccccc2)c2ccccc2)CC1` (stereo unspecified), for which the ID50 in assay [1] was 0.3 mg/kg; in assay [2] it was 0.021 mg/kg. Besides, the ED50 in assay [3] is 0.28 mg/kg; in assay [4], 1.4 mg/kg; in [5], 0.51 mg/kg; in [6], 2.7 mg/kg; in [7] it was 1.4 mg/kg; in assay [8] it was 9 mg/kg.

Regarding `N#CC(c1cccnc1)N1CCN(C(=O)CC(O)(c2ccccc2)c2ccccc2)CC1` (stereo unspecified), in assay [9], it took 21 nM to reach half-maximal inhibition (IC50).

As for `N#CC(c1cccnc1)N1CCN(C(=O)CC(c2ccccc2)c2ccccc2)CC1` (stereo unspecified), in assay [10], half-maximal inhibition (IC50) was put at 20 nM.

`COC(=O)NC(CC(=O)N1CCN(C(C#N)c2cccnc2C)CC1)c1ccccc1` (stereo unspecified): the ID50 in assay [1] came out at 0.044 mg/kg; in assay [2], 0.015 mg/kg. The ED50 in assay [11] turned out to be 0.11 mg/kg; in assay [12], 1 mg/kg; in assay [13], 0.19 mg/kg; in assay [14], 2.7 mg/kg; in assay [7] it was 1.7 mg/kg; in [8] it was 7.5 mg/kg.

In turn, `N#CC(c1cccnc1)N1CCN(C(=O)CCNC(c2ccccc2)c2ccccc2)CC1` (stereo unspecified) had an IC50 in assay [10] of 53 nM.

Regarding `Cc1nnc2n1-c1sc(CCC(=O)N3CCOCC3)cc1C(c1ccccc1Cl)=NC2` [APAFANT], the ED50 in assay [11] stood at 0.47 mg/kg; in assay [12], 1.4 mg/kg; in assay [13], 1.7 mg/kg; in [14], 0.8 mg/kg; in assay [7] it was 1.7 mg/kg; in assay [8], 13.2 mg/kg.

With `Cc1ncccc1C(C#N)N1CCN(C(=O)CC(c2ccccc2)N2C(=O)CCC2=O)CC1` (stereo unspecified), the midpoint of inhibition in [15], the IC50, lay at 69 nM. The ID50 in assay [1] stood at 0.71 mg/kg; in [2], 0.042 mg/kg.

Take `N#CC(c1cccnc1)N1CCN(C(=O)CNC(c2ccccc2)c2ccccc2)CC1` (stereo unspecified): the ID50 in assay [1] amounted to 5.9 mg/kg; in assay [2], 0.023 mg/kg. Moreover, the IC50 in assay [10] is 9.1 nM.

Take `N#CC(c1cccnc1)N1CCN(C(=O)C=C(c2ccccc2)c2ccccc2)CC1` (stereo unspecified): in [9], the IC50 was 10 nM.

For the compound `Cc1ncccc1C(C#N)N1CCN(C(=O)CC(O)(c2ccc(F)cc2)c2ccc(F)cc2)CC1` (stereo unspecified), the ID50 in assay [1] is > 3 mg/kg; in assay [2] it was 0.051 mg/kg.

`Cc1ncccc1C(C#N)N1CCN(C(=O)CC(c2ccccc2)N2CCCC2=O)CC1` (stereo unspecified): the values for the ID50 in assay [1] and in [2] were 0.13 mg/kg and 0.026 mg/kg, respectively.
